This note sets out measurements from paper PMC3144758 (Bioorganic chemistry, 2010).

This assay addresses Tip60 (Homo sapiens, UniProt Q92993). Nature of the assay: Radioactive HAT inhibition assay, Tip60. It counts as biochemical. The gist of the method:
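Recombinant Tip60 acetylates H4 N-terminal 20-mer peptide (100 μM) using [14C]acetyl-CoA (10 μM) at varied DMSO levels, 30 °C, in 50 mM HEPES pH 8.0, 0.1 mM EDTA, 50 μg/mL BSA, 1 mM DTT. Enzyme added after 5 min equilibration. Initial rates measured (<10% substrate consumed) by P81 filter binding, bicarbonate washes and scintillation. Readouts are fractional activity retained and IC50 (50% activity blocked). Runs at least twice.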

Sequence of Tip60 (Q92993 whole entry): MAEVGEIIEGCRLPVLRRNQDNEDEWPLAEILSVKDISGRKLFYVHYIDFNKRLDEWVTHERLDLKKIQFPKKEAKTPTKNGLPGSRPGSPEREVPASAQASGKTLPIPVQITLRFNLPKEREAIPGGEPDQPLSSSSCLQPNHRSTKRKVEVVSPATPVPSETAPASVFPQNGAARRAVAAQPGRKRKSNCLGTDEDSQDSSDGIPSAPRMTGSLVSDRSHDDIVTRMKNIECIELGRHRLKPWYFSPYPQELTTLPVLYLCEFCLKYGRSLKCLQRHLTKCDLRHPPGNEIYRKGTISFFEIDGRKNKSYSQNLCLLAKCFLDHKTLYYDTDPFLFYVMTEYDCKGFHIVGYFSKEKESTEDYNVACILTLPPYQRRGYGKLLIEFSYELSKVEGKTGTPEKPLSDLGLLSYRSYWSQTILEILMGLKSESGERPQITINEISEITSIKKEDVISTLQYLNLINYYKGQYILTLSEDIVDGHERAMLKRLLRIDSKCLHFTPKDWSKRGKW

In the case of `C[S+](C)[O-]` [DMSO], the “IC50 of DMSO on Tip60 activity” value (DMSO (v/v), H4-20 100 μM, [14C]acetyl-CoA 10 μM) came to 37%. Further, the “Retained activity of Tip60” value (at 30% of DMSO) was 90%.
